The target in one data set is CDK2/Cyclin A2 (Homo sapiens, UniProt P24941). Put plainly: Inhibition of human N-terminal GST-tagged CDK2 (1 to 298 residues)/Cyclin A (174 to 432 residues) expressed in Escherichia coli Turner (DE3) cells assessed as reduction in ADP formation using PKTPKKAKKL as substrate by resorufin dye based fluorescence assay.
Data set [1] is described as follows: Apparent permeability across apical to basolateral side in MDCK cells at 1 uM after 2 hrs by LC-MS/MS analysis. The data set is classed as ADME, cell-based, Canis lupus familiaris. Conditions: dog. In outline: (§1)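 MDCK monolayers were washed twice with pre-warmed HBSS (10 mM HEPES, pH 7.4) and equilibrated for 30 min at 37 °C. Compound at 1 μM in HBSS (0.5% DMSO final) was added to the apical or the basolateral donor side. After 2 h at 37 °C, donor and receiver samples were quenched in cold methanol with internal standards and analysed by LC-MS/MS. Runs were in duplicate; 100 μM Lucifer Yellow checked monolayer integrity.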

The nature of data set [2]: Apparent permeability across basolateral to apical side in MDCK cells at 1 uM after 2 hrs by LC-MS/MS analysis. The data set is classed as ADME, cell-based, Canis lupus familiaris. Conditions: dog. In outline: as §1
Data set [3] in a line: Efflux ratio of apparent permeability across basolateral to apical side over apical to basolateral side in MDCK cells at 1 uM after 2 hrs by LC-MS/MS analysis. The note with it: dog. The data set is classed as ADME, cell-based, Canis lupus familiaris. In short, it runs like this:
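MDCK monolayers washed twice with pre-warmed HBSS (10 mM HEPES, pH 7.4) and equilibrated 30 min at 37 °C. 1 μM working solution (0.5% DMSO final) added to apical or basolateral donor side, 37 °C for 2 h, run in duplicate. Donor and receiver samples quenched in cold methanol with internal standards and quantified by LC-MS/MS. Monolayer integrity checked by Lucifer Yellow (100 μM) leakage.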

Data set [4] can be described thus: Permeability across apical to basolateral side in MDCK cells assessed as drug recovery at 1 uM after 2 hrs by LC-MS/MS analysis. The format is ADME, cell-based, Canis lupus familiaris. The note with it: dog. In short, it runs like this:
as §1

Data set [5] in a line: Permeability across basolateral to apical side in MDCK cells at 1 uM after 2 hrs by LC-MS/MS analysis. The data set is classed as ADME, cell-based, Canis lupus familiaris. Conditions: dog. In short, it runs like this:
as §1

A further data set concerns the target CDK2/Cyclin A1 (Homo sapiens, UniProt P24941). Briefly: Inhibition of CDK2/Cyclin A1 (unknown origin) using histone H1 as substrate preincubated for 20 mins followed by 33P-ATP addition and measured after 2 hrs by filter binding method. The data set is classed as protein-complex assay.
The target of data set [6] is Cyclin-dependent kinase 2/cyclin E1 (Homo sapiens, UniProt P24941). Put plainly: Inhibition of CDK2/Cyclin E (unknown origin) using histone H1 as substrate preincubated for 20 mins followed by 33P-ATP addition and measured after 2 hrs by filter binding method. The format is protein-complex assay.
For a further data set, the target named is CDK2/Cyclin O (Homo sapiens, UniProt P22674+P24941). Put plainly: Inhibition of CDK2/Cyclin-O (unknown origin) using histone H1 as substrate preincubated for 20 mins followed by 33P-ATP addition and measured after 2 hrs by filter binding method. The format is protein-complex assay.
Another data set concerns MCF7. Briefly: Antiproliferative activity against human MCF7 cells assessed as reduction in cell viability up to 200 uM after 72 hrs by alamarBlue assay. Conditions: dose microM <=200, time 72.0 hrs. The data set is classed as functional, cell-based. In short, it runs like this: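 MCF-7 cells seeded at 5000 per well and incubated overnight at 37 °C, 5% CO₂, then exposed to 8 concentrations from 0.00256 μM to 200 μM for 72 h. alamarBlue was then added and incubated 90 min at 37 °C. Proliferating cells were read by fluorescence (ex 530 nm, em 590 nm). Staurosporine served as positive control.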
On the technique in general: Alamar Blue is a resazurin reagent that responds to reducing activity.

Data set [7] has as its target Cyclin-dependent kinase 2 (Homo sapiens, UniProt P24941). Put plainly: Binding affinity to T7-tagged CDK2 (unknown origin) expressed in bacteriophage infected Escherichia coli BL21 incubated for 1 hr by magnetic beads based qPCR anlaysis. Background: In qPCR the cycle at which signal appears reflects the starting amount.

Active and inactive are the calls of the source. The rule behind the calls is not given here.

As a reminder, the IC50 is the concentration that inhibits the measured activity by half. The Papp A→B is how fast a substance crosses the layer from the apical side. A word on the Papp B→A: it is the apparent permeability from the basolateral to the apical side of a cell layer. As usually defined, the Kd is a measure of binding affinity in units of concentration.

With `Cc1nn(-c2ccccn2)c2c1C(=O)CC(C)C2Br` (stereo in doubt), at CDK2/Cyclin A2, the IC50 was found to be 4.8 µM.
Still for that read-out and setting: in the case of `Cc1nn(S(=O)(=O)c2ccc([N+](=O)[O-])cc2)c2c1C(=O)CC(C)(C)C2Br` (stereo not drawn) it was above 1000 µM.
On the same count and under the same terms, in the case of `Cc1nn(-c2cnccn2)c2c1C(=O)CC(C)(C)C2Br` (stereo not drawn) it was 97 µM; in that of `Cc1nn(-c2ncccc2C(F)(F)F)c2c1C(=O)C(Br)C(C)(C)C2` (stereo not drawn), 230 µM.
Consider `Cc1nn(-c2nc3ccccc3s2)c2c1C(=O)CC(C)(C)C2Br` (stereo not drawn), for which, on CDK2/Cyclin A2, the IC50 was above 1000 µM.
`Cc1nn(-c2ccccn2)c2c1C(=O)CC(C)(C)C2C` (stereo not drawn): the IC50 on CDK2/Cyclin A2 came out at 200 µM.
On to `COCCc1ccc(OCC(O)CNC(C)C)cc1` (stereo not drawn) [METOPROLOL], for which the Papp A→B at 2 h, 1 µM in data set [1] turned out to be 26.9 ×10⁻⁶ cm/s. The Papp B→A at 2 h, 1 µM in [2] turned out to be 21.2 ×10⁻⁶ cm/s. The Ratio in data set [3] is listed as 0.79. Further, the Drug recovery in data set [4] was 90.7%; in data set [5], 90.4%.
As to `Cc1nn(-c2ccc(NS(C)(=O)=O)cn2)c2c1C(=O)CC(C)(C)C2Br` (stereo not drawn), the IC50 on CDK2/Cyclin A2 was found to be 19 µM.
In the case of `Cc1nn(-c2nccs2)c2c1C(=O)CC(C)(C)C2Br` (stereo not drawn), the IC50 is 2.2 µM on CDK2/Cyclin A2, 0.0243 µM on CDK2/Cyclin A1, 0.0023 µM in data set [6] and 0.0331 µM at CDK2/Cyclin O. Also, the result with MCF7 was inactive. In data set [7], the Kd stood at 4.8 µM.
`Cc1nn(-c2ccccn2)c2c1C(=O)CC(c1ccccc1)C2Br` (stereo not drawn): the IC50 at CDK2/Cyclin A2 was above 1000 µM.
Same read-out and setting: in the case of `Cc1cccnc1-n1nc(C)c2c1CC(C)(C)C(Br)C2=O` (stereo not drawn) it was 180 µM.
The same measure, in the same setting: to `Cc1nn(-c2ccccn2)c2c1C(=O)CC(C)(C)C2N(C)C` (stereo not drawn) belongs 630 µM; to `CC1(C)CC(=O)c2cnn(-c3ccccn3)c2C1`, above 1000 µM.
Same read-out and setting: to `Cc1nn(-c2ccccn2)c2c1C(=O)CCC2Br` (stereo not drawn) belongs 130 µM; to `Cc1nn(-c2ccccn2)c2c1C(=O)CC(C)(C)C2N=[N+]=[N-]` (stereo not drawn), 4.5 µM; to `COC1c2c(c(C)nn2-c2ccccn2)C(=O)CC1(C)C` (stereo not drawn), 46 µM.
Turning to `Cc1nn(-c2ncccn2)c2c1C(=O)CC(C)(C)C2Br` (stereo not drawn), the IC50 at CDK2/Cyclin A2 worked out at 9.3 µM.
Same read-out and setting: in the case of `Cc1cccnc1-n1nc(C)c2c1C(Br)C(C)(C)CC2=O` (stereo not drawn) it was above 1000 µM.
Still for that read-out and setting: in the case of `Cc1nn(-c2ccc(NS(N)(=O)=O)cn2)c2c1C(=O)CC(C)(C)C2Br` (stereo not drawn) it was 2.4 µM; in that of `Cc1nn(-c2ccccn2)c2c1C(O)CC(C)(C)C2Br` (stereo not drawn), 560 µM.
Same read-out and setting: to `Cc1nn(-c2ccc(N)cn2)c2c1C(=O)CC(C)(C)C2Br` (stereo not drawn) belongs 4.6 µM.
In the case of `CC(C)Cc1nn(-c2ccccn2)c2c1C(=O)CC(C)(C)C2Br` (stereo not drawn), on CDK2/Cyclin A2, the IC50 stood at 820 µM.
Regarding `Cc1ccc(NC(=O)c2ccc(CN3CCN(C)CC3)cc2)cc1Nc1nccc(-c2cccnc2)n1` [IMATINIB], the results for the Drug recovery in [4] and in data set [5] were 56.6% and 69.9%, respectively.
Take `Cc1nn(-c2ccccn2)c2c1C(=O)CC(C)C2Br` (cis isomer): the IC50 on CDK2/Cyclin A2 was found to be 31 µM.
For `Cc1nn(-c2ccccn2)c2c1C(=O)CC(C)(C)C2Sc1ccccc1` (stereo not drawn), the IC50 at CDK2/Cyclin A2 is 12 µM.
On the same count and under the same terms, in the case of `Cc1nn(-c2ccc(C(F)(F)F)cn2)c2c1C(=O)CC(C)(C)C2Br` (stereo not drawn) it was 6.7 µM.
On to `Cc1nn(-c2ccc3ccccc3c2)c2c1C(=O)CC(C)(C)C2Br` (stereo not drawn), for which the IC50 at CDK2/Cyclin A2 is 37 µM.
Consider `Cc1nn(-c2ccncn2)c2c1C(=O)CC(C)(C)C2Br` (stereo not drawn), for which the IC50 on CDK2/Cyclin A2 is 1.5 µM; at CDK2/Cyclin A1 it was 0.0464 µM; in [6] it was 0.0089 µM; on CDK2/Cyclin O, 0.0416 µM. For the same compound, the outcome with MCF7 was inactive. The same compound came in with a Kd in data set [7] of 4.5 µM.
`Cc1nn(-c2ccc(Cl)cn2)c2c1C(=O)CC(C)(C)C2Br` (stereo not drawn): the IC50 at CDK2/Cyclin A2 was 3 µM.
For the compound `Cc1nn(-c2ncccc2C(F)(F)F)c2c1C(=O)CC(C)(C)C2Br` (stereo not drawn), the IC50 at CDK2/Cyclin A2 came out at 460 µM.
Same read-out and setting: to `Cc1nn(-c2ccccn2)c2c1C(=O)CC(C)(C)C2` belongs 110 µM.
In the case of `C[C@H]1O[C@@H](O[C@H]2[C@@H](O)C[C@H](O[C@H]3[C@@H](O)C[C@H](O[C@H]4CC[C@@]5(C)[C@H](CC[C@@H]6[C@@H]5C[C@@H](O)[C@]5(C)[C@@H](C7=CC(=O)OC7)CC[C@]65O)C4)O[C@@H]3C)O[C@@H]2C)C[C@H](O)[C@@H]1O` [DIGOXIN], the Drug recovery in [4] is on record as 77.1%; in [5] it was 83.7%.
Turning to `COc1cccc(-n2nc(C)c3c2C(Br)C(C)(C)CC3=O)n1` (stereo not drawn), the IC50 at CDK2/Cyclin A2 came to 2.1 µM.
On the same count and under the same terms, in the case of `Cc1ccc(-n2nc(C)c3c2C(Br)C(C)(C)CC3=O)nc1` (stereo not drawn) it was 7.5 µM; in that of `Cc1nn(-c2ccccn2)c2c1/C(=N/O)CC(C)(C)C2Br` (stereo not drawn), 59 µM.
Still for that read-out and setting: to `Cc1nn(-c2ccc(Cl)nn2)c2c1C(=O)CC(C)(C)C2Br` (stereo not drawn) belongs 26 µM.
On to `Cc1nn(-c2ccccn2)c2c1C(=O)CC(C)(C)C2O` (stereo not drawn), for which the IC50 on CDK2/Cyclin A2 worked out at 110 µM.
Still for that read-out and setting: to `Cc1nn(-c2ccc([N+](=O)[O-])cn2)c2c1C(=O)CC(C)(C)C2Br` (stereo not drawn) belongs 3.1 µM; to `CC(=O)Nc1ccc(-n2nc(C)c3c2C(Br)C(C)(C)CC3=O)nc1` (stereo not drawn), 3.6 µM.
The same measure, in the same setting: in the case of `CC1(C)CC(=O)c2cnn(-c3ccccn3)c2C1Br` (stereo not drawn) it was 160 µM; in that of `Cc1nn(-c2ccccn2)c2c1C(=O)CC(C(C)C)C2Br` (stereo in doubt), 470 µM; in that of `Cc1nn(-c2ccccn2)c2c1C(=O)CC(C)(C)C2F` (stereo not drawn), 21 µM.
Regarding `Cc1nn(-c2ccccn2)c2c1C(=O)NCC(C)(C)C2`, the IC50 on CDK2/Cyclin A2 is above 1000 µM.
Same read-out and setting: in the case of `Cc1nn(-c2ccccn2)c2c1C(=O)CC(C)(C)C2Cl` (stereo not drawn) it was 4.9 µM; in that of `Cc1nn(-c2ccccn2)c2c1C(=O)CC(C)(C)C2N` (stereo not drawn), 350 µM.
Same read-out and setting: in the case of `Cc1nn(-c2ccncc2)c2c1C(=O)CC(C)(C)C2Br` (stereo not drawn) it was 10.5 µM; in that of `Cc1nn(-c2ccccn2)c2c1C(=O)NCC(C)(C)C2Br` (stereo not drawn), 12 µM.
Same read-out and setting: in the case of `Cc1nn(CCC#N)c2c1C(=O)CC(C)(C)C2Br` (stereo not drawn) it was above 1000 µM.
With `Cc1nn(-c2ccccn2)c2c1C(=O)CC(C(C)C)C2Br` (trans isomer), the IC50 at CDK2/Cyclin A2 amounted to 130 µM.
On the same count and under the same terms, in the case of `Cc1nn(-c2ccccn2)c2c1C(=O)CC(C)(C)C2S(=O)(=O)c1ccccc1` (stereo not drawn) it was 107 µM; in that of `COC(=O)CC(=O)Nc1ccc(-n2nc(C)c3c2C(Br)C(C)(C)CC3=O)nc1` (stereo not drawn), 2.7 µM.
For the compound `Cc1nn(-c2ccccn2)c2c1NC(=O)CC(C)(C)C2`, the IC50 on CDK2/Cyclin A2 was above 1000 µM.

The values above are taken from ChEMBL document CHEMBL4732187, “Tetrahydroindazole inhibitors of CDK2/cyclin complexes” (Eur J Med Chem, 2021).
